Assay results from ChEMBL document CHEMBL4715831, “Design and synthesis of 2-((1H-indol-3-yl)thio)-N-phenyl-acetamides as novel dual inhibitors of respiratory syncytial virus and influenza virus A” (Eur J Med Chem, 2020).
pEC50: −log10 of the molar value.

Columns and labels:
[1] = test system: Respiratory syncytial virus; experiment: Antiviral activity against GFP-fused wild-type RSV subgroup A Long infected in human HEp-2 cells measured 24 to 72 hrs post infection by fluorescence assay; type: functional, cell-based
Summary of the method: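 HEp-2 cells plated, then after 24 h infected with RSV-mGFP using 3-fold serially diluted inocula starting from 3 × 10^4 pfu/well. Compounds came from a 100 mM DMSO stock, diluted as indicated. RFU read at 479/517 nm at 24, 48 and 72 h post-infection, with non-infected cells as background. Mean ± SD of at least three experiments.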

[2] = Cytotoxicity against human HEp-2 cells assessed as reduction in cell viability measured after 48 hrs by MTS assay; type: cell-based
Summary of the method: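 HEp-2 cells plated; after 24 h, compound added and cells incubated 48 h. MTS (2 mg/ml) then added for 3 h at 37 °C in 5% CO2 and absorbance read at 490 nm. Untreated control set as 100%.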

Influenza A virus [3] = experiment: Antiviral activity against Influenza A virus A/WSN/33(H1N1) infected in human HEK293T cells measured after 24 hrs by Gaussia luciferase reporter gene method; type: functional, organism-based; details: A/WSN/1933(H1N1); for pEC50: HEK-293T
Summary of the method: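 HEK293T cells carrying a Gaussia luciferase reporter that is activated by IAV, infected with A/WSN/33 (H1N1) for 1 h at room temperature, then cultured 24 h at 37 °C with serially diluted compound. Supernatant Gluc read with coelenterazine-h (16.7 μM in PBS) as 0.5-s photon counts. Normalized to control set as 100%; ribavirin positive control; three experiments.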

[4] = Cytotoxicity against HEK293T cells assessed as reduction in cell viability measured after 48 hrs by CCK8 assay; type: cell-based, HEK-293T; details: human
Summary of the method: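 293T cells treated for 48 h with six compound concentrations from 12.5 to 200 μM, with DMSO-only cells as control. CCK-8 then added for 1 h at 37 °C and OD read at 450 nm. Mean ± SD of three experiments.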

[5] = Safety index, ratio of CC50 for HEK293T cells to EC50 for antiviral activity against Influenza A virus A/WSN/33(H1N1) infected in human HEK293T cells; type: toxicity, cell-based; details: read-out: Ratio CC50/EC50
[6] = Safety index, ratio of CC50 for human HEp-2 cells to EC50 for GFP-fused wild-type RSV subgroup A long infected in human HEp-2 cells; type: toxicity, cell-based; details: read-out: Ratio CC50/EC50
Influenza A virus [7] = experiment: Antiviral activity against Influenza A virus A/WSN/33(H1N1) infected in human HEK293T cells assessed as inhibition of viral replication at 10 uM measured after 24 hrs by Gaussia luciferase reporter gene method relative to control; type: functional; details: A/WSN/1933(H1N1), HEK-293T
Influenza A virus [8] = experiment: Antiviral activity against Influenza A virus A/WSN/33(H1N1) infected in MDCK cells measured after 24 hrs by Gaussia luciferase reporter gene method; type: functional, organism-based; details: A/WSN/1933(H1N1)
Summary of the method: (§1)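 MDCK cells infected with IAV A/WSN/33 (H1N1) or H3N2 for 1 h at room temperature, then cultured in fresh DMEM with serially diluted compound for 24 h at 37 °C. Gluc activity in the medium read with coelenterazine-h (16.7 μM in PBS). Normalized to control set as 100%; ribavirin positive control; mean ± SD of three experiments.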

[9] = Antiviral activity against H3N2 infected in MDCK cells measured after 24 hrs by Gaussia luciferase reporter gene method; type: functional, cell-based, H3N2 subtype; details: Influenza A virus; summary of the method: as §1
[10] = test system: Respiratory syncytial virus; experiment: Antiviral activity against GFP-fused wild-type RSV subgroup A Long infected in human HEp-2 cells assessed as relative fluorescence intensity at 20 uM pretreated for 1 hr followed by viral infection measured 24 to 72 hrs post infection by fluorescence assay; type: functional, Respiratory syncytial virus type A; details: time 24-73 hrs
Summary of the method: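 HEp-2 cells exposed to compound at 20 μM 1 h before RSV-mGFP infection (−1 h). GFP fluorescence read at 479/517 nm at 24, 48 and 72 h post-infection. Signal normalized to the DMSO control, set as 1; ribavirin was the positive control. Mean ± SD, three independent experiments.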

Influenza A virus [11] = experiment: Antiviral activity against Influenza A virus A/WSN/33(H1N1) infected in HEK293T cells assessed as relative fluorescence intensity at 20 uM pretreated for 2 hrs followed by viral infection and measured after 24 hrs by Gaussia luciferase reporter gene method; type: functional, A/WSN/1933(H1N1); details: time 26 hrs
Summary of the method: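 Time-of-addition assay: compound at 20 μM added before infection or at infection (0 h) in HEK293T-Gluc cells infected with A/WSN/33 (H1N1). Supernatant Gaussia luciferase measured after 24 h with coelenterazine-h. Values normalized to the DMSO control, set as 100%; ribavirin positive control. Mean ± SD, three independent experiments.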

Structure (SMILES) | pEC50 [1] | CC50 at 48 h [2] [µM] | pEC50 (Influenza A virus [3]) | CC50 at 48 h [4] [µM] | selectivity ratio [5] | selectivity ratio [6] | inhibition at 10 µM (Influenza A virus [7]) [%] | Activity [1] | Activity (Influenza A virus [3]) | pEC50 (Influenza A virus [8]) | pEC50 [9] | RFU [10] | RFU (Influenza A virus [11])
Cn1cc(SCC(=O)Nc2ccc(Cl)cc2Cl)c2ccccc21 | < 3.89 | > 1000 | 4.92 | > 100 | > 8.38 |  |  |  |  |  |  |  | 
Cn1cc(SCC(=O)Nc2cc(Cl)ccc2Cl)c2ccccc21 | < 3.89 | 76.9 | 4.80 | > 100 | > 6.38 |  |  |  |  |  |  |  | 
Cn1cc(SCC(=O)Nc2ccc(Cl)c(Cl)c2)c2ccccc21 | 4.90 | 30.5 | 6.19 | > 100 | > 156 | 2.45 | > 85 |  |  |  |  |  | 
O=C(CSc1c[nH]c2c(Cl)cccc12)Nc1ccc(Cl)c(Cl)c1 | 4.74 | 32.8 | 4.98 | 49.1 | 4.69 | 1.81 |  |  |  |  |  |  | 
O=C(CSc1c[nH]c2cccc(Cl)c12)Nc1ccc(Cl)c(Cl)c1 | 4.60 | 27.7 | 5.24 | 34.7 | 5.95 | 1.09 |  |  |  |  |  |  | 
COc1cccc2[nH]cc(SCC(=O)Nc3ccc(Cl)c(Cl)c3)c12 | < 3.89 | > 256 | 4.82 | > 100 | > 6.61 |  |  |  |  |  |  |  | 
Cn1cc(SCC(=O)Nc2cccc(Cl)c2)c2ccccc21 | 4.62 | 18.9 | 5.00 | > 100 | > 10 | 0.79 |  |  |  |  |  |  | 
COc1ccc2c(SCC(=O)Nc3ccc(Cl)c(Cl)c3)c[nH]c2c1 | 5.24 | 42.7 | 4.80 | 78.4 | 5 | 7.16 |  | Dose-dependent effect |  |  |  |  | 
CCOc1ccccc1NC(=O)CSc1c[nH]c2ncccc12 | < 3.89 | > 1000 | 4.50 | > 100 | > 3.21 |  |  |  |  |  |  |  | 
CCOc1ccccc1NC(=O)CSc1c[nH]c2cc(OC)ccc12 | 4.64 | 35.2 | 5.35 | 88.2 | 15.4 | 1.53 |  |  |  |  |  |  | 
COc1ccc2[nH]cc(SCC(=O)Nc3ccc(Cl)c(Cl)c3)c2c1 | 4.78 | 46.4 | 4.81 | 61.8 | 4.19 | 2.79 |  |  |  |  |  |  | 
CCOc1ccccc1NC(=O)CSc1c[nH]c2ccc(Cl)cc12 | 4.74 | 204 | 5.38 | 37.6 | 8.97 | 11.3 |  |  |  |  |  |  | 
COc1cccc2c(SCC(=O)Nc3ccc(Cl)c(Cl)c3)c[nH]c12 | 4.76 | 39.5 | 4.86 | > 100 | > 7.21 | 2.28 |  |  |  |  |  |  | 
CCOc1ccccc1NC(=O)CSc1c[nH]c2cccc(OC)c12 | 4.91 | 220 | 4.95 | > 100 | > 8.8 | 17.9 |  |  |  |  |  |  | 
CCOc1ccccc1NC(=O)CSc1c[nH]c2c(OC)cccc12 | 6.37 | 0.61 | 4.91 | > 100 | > 8.24 | 1.42 |  | Dose-dependent effect |  |  |  |  | 
O=C(CSc1c[nH]c2cc(Cl)ccc12)Nc1ccc(Cl)c(Cl)c1 | 4.86 | 27.8 | 5.13 | 67.8 | 9.16 | 1.99 |  |  |  |  |  |  | 

Structure (SMILES) | pEC50 [1] | CC50 at 48 h [2] [µM] | pEC50 (Influenza A virus [3]) | CC50 at 48 h [4] [µM] | selectivity ratio [5] | selectivity ratio [6] | inhibition at 10 µM (Influenza A virus [7]) [%] | Activity [1] | Activity (Influenza A virus [3]) | pEC50 (Influenza A virus [8]) | pEC50 [9] | RFU [10] | RFU (Influenza A virus [11])
Cn1cc([S+]([O-])CC(=O)Nc2ccc(Cl)cc2)c2ccccc21 (stereo unspecified) | < 3.89 | 61.9 | 5.00 | > 100 | > 10 |  |  |  |  |  |  |  | 
Cn1cc(S(=O)(=O)CC(=O)Nc2ccc(Cl)cc2Cl)c2ccccc21 | < 3.89 | > 1000 | 4.47 | > 100 | > 2.97 |  |  |  |  |  |  |  | 
Cn1cc(S(=O)(=O)CC(=O)Nc2cc(Cl)ccc2Cl)c2ccccc21 | < 3.89 | > 1000 | 4.74 | > 100 | > 6.72 |  |  |  |  |  |  |  | 
Cn1cc([S+]([O-])CC(=O)Nc2cccc(Cl)c2)c2ccccc21 (stereo unspecified) | < 3.89 | > 1000 | 4.41 | > 100 | > 2.55 |  |  |  |  |  |  |  | 
Cn1cc(SCC(=O)Nc2c(Cl)cccc2Cl)c2ccccc21 | 4.76 | 23.7 | 5.46 | > 100 | > 28.6 | 1.37 | > 85 |  | Dose-dependent effect | 5.76 | 5.82 |  | 
Cn1cc(S(=O)(=O)CC(=O)Nc2cccc(Cl)c2Cl)c2ccccc21 | 4.70 | 275 | 4.44 | > 100 | > 2.75 | 13.8 |  |  |  |  |  |  | 
CCOc1ccccc1NC(=O)CSc1c[nH]c2c(Cl)cccc12 | 5.35 | 262 | 5.76 | > 100 | > 57.5 | 58.8 |  |  |  | 5.36 | 5.74 |  | 
Cn1cc(SCC(=O)Nc2ccccc2Cl)c2ccccc21 | < 3.89 | > 1000 | 4.55 | > 100 | > 3.59 |  |  |  |  |  |  |  | 
Cn1cc(SCC(=O)Nc2ccc(Cl)cc2)c2ccccc21 | < 3.89 | 31.4 | 5.01 | > 100 | > 10.2 |  |  |  |  |  |  |  | 
CCOc1ccccc1NC(=O)CSc1c[nH]c2cccc(Cl)c12 | 5.61 | 7.15 | 6.24 | 25.2 | > 41 | 2.92 |  | Dose-dependent effect | Dose-dependent effect | 5.57 | 5.63 |  | 
O=C(CSc1c[nH]c2ccc(Cl)cc12)Nc1ccc(Cl)c(Cl)c1 | 5.00 | 35.2 | 5.12 | 42.7 | 5.53 | 3.54 |  |  |  |  |  |  | 
O=C(CSc1c[nH]c2ncccc12)Nc1ccc(Cl)c(Cl)c1 | < 3.89 | > 256 | 4.50 | > 100 | > 3.1 |  |  |  |  |  |  |  | 
Cn1cc([S+]([O-])CC(=O)Nc2ccccc2Cl)c2ccccc21 (stereo unspecified) | 4.91 | 97.4 | 4.53 | > 100 | > 3.36 | 7.89 |  |  |  |  |  |  | 
Cn1cc(SCC(=O)Nc2cccc(Cl)c2Cl)c2ccccc21 | < 3.89 | > 1000 | 4.86 | > 100 | > 7.26 |  |  |  |  |  |  |  | 
NC(=O)c1ncn([C@@H]2O[C@H](CO)[C@@H](O)[C@H]2O)n1 [RIBAVIRIN] | 4.80 | 274 | 4.60 | > 100 | > 3.99 | 17.3 |  |  |  | 4.80 | 4.69 | 0.04 | 0.67
